KCNK9 inh: blocks the human KCNK9 two-pore domain potassium channel; Q9NPC2; HEK293 KCNK9, FluxOR thallium flux fluorescence; stronger effect = lower value; B-score at 10 µM; hit rate 1.2% among 310,000;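 active = ratio B-score over 3 SD below the library mean, with starting fluorescence within 5 SD of its mean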;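 note: negative B-score means less thallium flux so channel inhibition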
hERG rescue: shields human hERG channel from block by proarrhythmic agents | CHO-hERG, FluxOR thallium flux, dofetilide IC70 present | Q12809 | activation (rescue from dofetilide block), less the hit threshold, % at 10 µM | AID 1511 | hit rate 0.51% among 310,000;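 active = activation above the mean of controls blocked by dofetilide plus 5 SD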;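 note: thallium influx through hERG after potassium depolarization seen as dye fluorescence rise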
KCNK3 inh: human KCNK3 channel inhibition, primary screen | hit rate 0.84% among 340,000 | B-score at 10 µM | CHO-KCNK3 thallium flux, FluxOR fluorescence; stronger effect = lower value;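 active = B-score under library mean minus 4 SD, starting fluorescence ratio at most library mean plus 5 SD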;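 note: more negative B-score means stronger inhibition of thallium flux through KCNK3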
Target sequence (O14649 whole entry, looked up): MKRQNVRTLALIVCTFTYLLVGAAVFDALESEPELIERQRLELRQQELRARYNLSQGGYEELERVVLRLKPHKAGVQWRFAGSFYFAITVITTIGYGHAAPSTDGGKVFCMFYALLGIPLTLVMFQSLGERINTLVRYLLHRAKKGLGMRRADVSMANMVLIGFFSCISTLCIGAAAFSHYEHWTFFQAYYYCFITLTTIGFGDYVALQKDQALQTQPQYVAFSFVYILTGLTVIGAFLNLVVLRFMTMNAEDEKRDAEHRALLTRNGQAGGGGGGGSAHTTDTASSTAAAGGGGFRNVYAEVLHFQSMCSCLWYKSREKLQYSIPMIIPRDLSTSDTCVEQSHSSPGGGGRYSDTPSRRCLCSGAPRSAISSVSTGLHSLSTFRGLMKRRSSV
KCNQ1 inh: human KCNQ1 channel inhibition | P51787 | CHO-K1 KCNQ1, FluxOR thallium flux fluorescence; stronger effect = higher value | B-score at 10 µM | hit rate 1.3% among 310,000 | AID 2642;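 active = compounds whose thallium flux B-score, printed positive for inhibition, exceeds three library SD while starting fluorescence stays within three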;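 note: channel opened by potassium depolarization with thallium stimulus after 20 min compound exposure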
KCNQ1 pot: potentiators or activators of human KCNQ1 potassium channel | hit rate 0.35% among 310,000 | P51787 | CHO-K1 KCNQ1, thallium flux FluxOR fluorescence; stronger effect = higher value | B-score at 10 µM;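 active = fluorescence ratio B-score, a plate-corrected score, at least three library SD, with initial intensity B-score within 5 SD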
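Assay system: stable KCNQ1 CHO-K1 line; medium: assay buffer, equal DMSO in all wells; timing: 90 min dye loading and 20 min compound exposure, both at room temperature; technique: kinetic FluxOR thallium fluorescence, 10-s 1-Hz baseline, 110-s post-stimulus read; read-out basis: B score of baseline-normalized fluorescence ratio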
Large screens that a line does not name were inactive. Most compounds without a hit are left out; they make up all but 3.1% or so of the library.

CCn1cnc2c1c(=O)n(CC(=O)N1CCc3ccccc31)c(=O)n2Cc1ccccc1	none
CCOc1ccccc1N(CC(=O)OC)S(C)(=O)=O	hERG rescue 4.6
COc1ccc(-c2cc(C(=O)OCC(=O)c3ccc(C)c([N+](=O)[O-])c3)c3ccccc3n2)cc1	none
Cc1ccc(S(=O)(=O)NN2C(=O)/C(=C/c3ccccn3)SC2=S)cc1	none
Cn1ccsc1=NC(=O)c1cc(S(=O)(=O)N2CCOCC2)ccc1F	none
COc1ccc(CNC(=S)Nc2ccc(F)c(Cl)c2)cc1OC	hERG rescue 4.9
O=C(Nc1cnn(C23CC4CC(CC(C4)C2)C3)c1)c1cnn2c(C(F)(F)F)cc(-c3ccco3)nc12	KCNQ1 inh 11
Cc1cc(/C=C2\SC(=S)N(C)C2=O)c(C)n1-c1ccc(O)cc1	KCNQ1 inh 6
O=C(c1c[nH]c2ccccc12)N1CCOCC1	none
CC1CCc2c(sc3nc(C4CC4)nc(N4CCN(C(=O)c5ccco5)CC4)c23)C1 (stereo not drawn)	KCNQ1 inh 6
CC(C)C(C)NC(=O)CSc1nc2scc(-c3ccco3)c2c(=O)n1-c1ccccc1 (stereo not drawn)	KCNK9 inh -6.8
CCCCN(CCCC)C(=S)N/N=C/c1c(C)[nH]n(-c2ccccc2)c1=O	KCNQ1 pot 29
COc1ccc(NC(=O)c2ccc(Cl)c(S(=O)(=O)N3CCc4ccccc4C3)c2)cn1	KCNK3 inh -10.2
Cc1ccc(NC(=S)NCc2cccs2)cc1	none
Cc1nc(SCC(=O)NCC2CCCO2)[nH]c(=O)c1C (stereo not drawn)	none
CC1Cc2ccccc2N1S(=O)(=O)c1cnc(Cl)c(Cl)c1 (stereo not drawn)	none
CC(=O)c1ccc(OCCCCOc2ccc(C(C)=O)cc2)cc1	none
Clc1ccc2c(N/N=C/c3cccc(Br)c3)ccnc2c1	KCNQ1 inh 9
Cc1cccc(S(=O)(=O)Nc2cc(Cl)ccc2N2CCOCC2)c1	none (no result: KCNK9 inh, hERG rescue, KCNQ1 inh, KCNQ1 pot)
COc1ccc(N(CC(=O)NCCSCc2cccc(Cl)c2)S(C)(=O)=O)cc1Cl	none
Cc1ccc2[nH]c(=O)c(CN(CCc3ccccc3)C(c3nnnn3Cc3ccco3)C(C)C)cc2c1 (stereo not drawn)	KCNK3 inh -8.9
CCCOc1ccc(C(=O)NNC(=S)NC(=O)c2ccco2)cc1	hERG rescue 18, KCNQ1 pot 12
O=C(Nc1nc(=S)ss1)c1ccc(Cl)cc1Cl	hERG rescue 41, KCNQ1 pot 15
CSc1ccccc1C(=O)N(C)Cc1ccccc1	none
CC1Cc2ccccc2N1c1nc(C2CC2)nc2c1nnn2Cc1ccccc1 (stereo not drawn)	KCNQ1 inh 6
OCC[C@@H]1NCc2cc(CO)cc(-c3ccccc3)c21	KCNK3 inh -9.93 (no result: KCNK9 inh, hERG rescue, KCNQ1 inh, KCNQ1 pot)
COc1ccc(-c2nn(-c3ccccc3)cc2C(=O)OCC(=O)c2ccc(C)c([N+](=O)[O-])c2)cc1	KCNQ1 inh 8
O=C(Cn1c(=O)c2c(ncn2Cc2ccccc2)n(Cc2ccccc2)c1=O)N1CCc2ccccc21	KCNQ1 pot 7
CC(C)(C)c1cc(CCC(=O)NN)cc(C(C)(C)C)c1O	none
CC(=O)OC(C(=O)NCS(=O)(=O)c1ccc(C)cc1)c1cccnc1 (stereo not drawn)	hERG rescue 4.8
Cc1cc(C)n(-c2nc3ccccc3nc2Nc2ccc3c(c2)OCO3)n1	KCNK9 inh -7.3
Cc1ccc(C(=O)NC(=S)NNC(=O)COc2ccc([N+](=O)[O-])cc2)cc1	KCNQ1 pot 8
CCOc1ccc(C(=O)C2CCN(C(=O)c3ccc([N+](=O)[O-])cc3)CC2)cc1	none
Cc1c(NC(=O)CN2C(=O)NC(C)(c3ccccc3)C2=O)c(=O)n(-c2ccccc2)n1C (stereo not drawn)	hERG rescue 5.8
Cc1ccc(SCCNC(=O)c2ccc(C)c([N+](=O)[O-])c2)cc1	none
O=C(CN(Cc1ccco1)C(=O)c1ccc([N+](=O)[O-])cc1)Nc1ccccc1C(F)(F)F	none (no result: KCNK9 inh, hERG rescue, KCNQ1 inh, KCNQ1 pot)
Cc1cccc(N=Nc2c(C)c(C#N)c(O)[nH]c2=O)c1	none
CC1(C)Cc2c(ccc3ccccc23)C2=C(C(=O)N3CCCC3)C(=O)C(=O)N21	hERG rescue 5.1
CC(=O)c1c(N2CCCC2)[nH]c(-c2ccccc2)nc1=S	hERG rescue 7.3, KCNQ1 pot 9
Oc1cc(-n2cccn2)c(O)cc1-n1cccn1	none
CCOC(=O)CN1C=C(c2ccc3ccccc3n2)C(C[N+](=O)[O-])c2ccccc21 (stereo not drawn)	KCNQ1 inh 11
COCCC(=O)N1CCC(Oc2ccc(C(=O)NCCc3ccccn3)cc2)CC1	none
COc1ccc2nc(/N=C/c3c(C)[nH]n(-c4ccc(C)cc4C)c3=O)sc2c1	hERG rescue 56.3, KCNQ1 pot 28
CCN1CCN(Cc2c(C)[nH]c3ccc(C(=O)OC)cc3c2=O)CC1	hERG rescue 5.6
c1ccc2nc(N3CCCC3)c(N3CCCCC3)nc2c1	KCNK3 inh -10 (no result: KCNK9 inh, hERG rescue, KCNQ1 inh, KCNQ1 pot)
CCNC(=O)C/C(C)=N/NC(=O)C(=O)Nc1ccc(CC)cc1	hERG rescue 4.7
C=CCN(CC=C)C(=S)NC(=O)c1ccc([N+](=O)[O-])cc1	hERG rescue 41.8, KCNQ1 pot 10
O=C(CN1CCCCCC1)Nc1ccccc1OC(F)F	none
O=C(COC(=O)COc1ccccc1)Nc1ccc(Br)cc1Br	none (no result: KCNK9 inh, hERG rescue, KCNQ1 inh, KCNQ1 pot)
CCOC(=O)C1=NN(C(=O)COc2ccccc2)C(O)(c2ccc(Cl)cc2)C1 (stereo not drawn)	none
O=C(CN1C(=O)NC2(CCc3ccccc32)C1=O)Nc1ccc(Br)cc1F (stereo not drawn)	none (no result: KCNK9 inh, hERG rescue, KCNQ1 inh, KCNQ1 pot)
Clc1ccc(CSc2ccc(-c3ccccn3)nn2)cc1	none
CC(Sc1nc2ccccc2c(=O)n1CC1CCCO1)C(=O)N(C)c1ccccc1 (stereo not drawn)	none (no result: KCNK9 inh, hERG rescue, KCNQ1 inh, KCNQ1 pot)
Cc1cc2nc3ccc(=[N+](C)C)cc-3sc2cc1N	KCNQ1 inh 6
COc1ccc2c(c1)[nH]c1c(N3CCN(Cc4ccc5c(c4)OCO5)CC3)ncnc12	KCNQ1 inh 9
COc1ccc(CNC[C@H]2O[C@@H](n3ccc(=O)[nH]c3=O)[C@H](O)[C@@H]2O)cc1OC	none (no result: KCNK9 inh, hERG rescue, KCNQ1 inh, KCNQ1 pot)
c1ccc(Cn2c(NCc3ccncc3)nc3ccccc32)cc1	none
CC(=O)N[C@H]1[C@H](OC2CCCCC2)O[C@H](COC(C)=O)[C@@H](OC(C)=O)[C@@H]1OC(C)=O	KCNQ1 pot 8
COc1cc(OC)c(OC)cc1CNC(=O)c1cc(=O)c2ccccc2o1	KCNQ1 pot 9
CC(=O)NC(c1ccccc1)c1nc2ccccc2[nH]1 (stereo not drawn)	KCNK3 inh -11
O=C1NC(=O)C2(CCCCC2C2CCCCC2)N1 (stereo not drawn)	none (no result: KCNK9 inh, hERG rescue, KCNQ1 inh, KCNQ1 pot)
Cc1ccc(C(C#N)c2ccc3c(C(F)(F)F)cc(C(F)(F)F)nc3n2)cc1 (stereo not drawn)	hERG rescue 10, KCNQ1 pot 43
O=C(Nc1ccc(OC(=O)c2cccs2)cc1)c1ccco1	none
Cc1ccc(OC(=O)c2ccc(Br)o2)cc1	hERG rescue 22.2
CC(C)CC(C(=O)NC1CCCCC1)N(Cc1ccccc1)C(=O)c1snc(C(N)=O)c1N (stereo not drawn)	KCNQ1 inh 6
CCN(CC)S(=O)(=O)c1ccc(N2CCN(S(=O)(=O)c3ccccc3)CC2)nc1	none

High-throughput results deposited in PubChem by Johns Hopkins Ion Channel Center.
